# High-throughput results (PubChem)
# An excerpt weighted towards active compounds, which were near 1.4% of everything screened.
# FXIIa inh 1536 = factor XIIa (human) inhibition. P00748. inhibition, % at 5 µM. purified FXIIa, Boc-QGR-AMC fluorogenic substrate, 2 h. hit rate 0.3% among 220,000. AID 800; in the data active means inhibition above about 40%;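 further: 0% = enzyme with no compound and 100% = blank without enzyme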
# thrombin 1536 = blocks human thrombin protease activity; P00734; alpha-thrombin, Boc-VPR-AMC fluorogenic substrate cleavage; inhibition, % at 5 µM; hit rate 0.26% among 220,000; AID 1046;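 active means inhibition at or above 40%; inactive means inhibition below 40%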;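 further: 0% = enzyme with no compound and 100% = wells without enzyme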
#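 Material: human alpha-thrombin protein; Also added: Boc-VPR-AMC substrate, 15 µM final; Timing: enzyme reaction carried out at room temperature; Signal: fluorescence, ex 355 nm, em 460 nm; Measure: % inhibition of thrombin; Controls: enzyme without compound as high, wells lacking enzyme as low.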
# hK5 inh = blocks human kallikrein 5 protease activity; hit rate 0.59% among 210,000; inhibition, % at 5 µM; recombinant hK5, fluorogenic AMC substrate cleavage; Q9Y337; AID 873;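 active means inhibition of 40% or more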;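 further: 0% = enzyme controls without compound and 100% = no-enzyme blanks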
# FXIa inh = blocks human coagulation factor XIa protease activity | P03951 | purified FXIa, Boc-Glu-Ala-Arg-AMC fluorogenic substrate | inhibition, % at 5 µM | hit rate 0.14% among 220,000;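 active means inhibition of at least 40%; inactive means inhibition below 40%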;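 further: fluorescence of freed AMC excited at 355 nm; 0% = enzyme without compound and 100% = no enzyme blank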
# Target sequence (P03951 19-387 limits assumed): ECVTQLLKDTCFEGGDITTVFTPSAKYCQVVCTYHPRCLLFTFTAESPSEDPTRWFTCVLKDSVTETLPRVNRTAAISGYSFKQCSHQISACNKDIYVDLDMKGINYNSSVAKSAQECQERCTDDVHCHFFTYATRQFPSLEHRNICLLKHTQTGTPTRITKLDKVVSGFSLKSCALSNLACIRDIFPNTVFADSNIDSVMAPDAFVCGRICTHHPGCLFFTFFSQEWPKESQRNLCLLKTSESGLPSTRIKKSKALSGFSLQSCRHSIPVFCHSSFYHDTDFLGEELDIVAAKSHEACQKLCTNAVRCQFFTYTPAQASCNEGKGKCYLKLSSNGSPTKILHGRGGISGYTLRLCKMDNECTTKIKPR
# Target sequence (P03951 388-625 limits assumed): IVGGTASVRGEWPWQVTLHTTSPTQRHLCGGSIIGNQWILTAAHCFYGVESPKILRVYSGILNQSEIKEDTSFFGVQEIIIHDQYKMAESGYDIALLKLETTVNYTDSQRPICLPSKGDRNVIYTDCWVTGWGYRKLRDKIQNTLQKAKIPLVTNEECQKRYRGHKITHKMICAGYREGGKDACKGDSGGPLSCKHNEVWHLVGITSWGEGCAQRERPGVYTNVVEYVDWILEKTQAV
# Calpain2 inh = calpain II (pig) inhibition | inhibition, % at 16 µM | purified calpain II, fluorogenic peptide substrate, 30 min | hit rate 0.37% among 220,000;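 active means inhibition above about 50%, limit read from the data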
# Furin inhibitor = inhibitors of human furin | P09958 | purified furin, fluorogenic substrate cleavage | inhibition, % at 20 µM or 30 µM | hit rate 0.061% among 220,000 | AID 463115; in the data active means inhibition above about 25%
# * marks the source's active call; other numbers are inactive results; . = not tested or not shown.
SMILES,FXIIa inh 1536,thrombin 1536,hK5 inh,FXIa inh,Calpain2 inh,Furin inhibitor
CCOC(=O)c1sc2ccc(S(=O)(=O)N3CCOCC3)cc2c1N,10.2,38.5,55.6*,4.8,-59.5,-29.0
Fc1ccc(-c2csc3ncnc(Nc4ccc(N5CCOCC5)cc4)c23)cc1,-12.9,-2.5,41.9*,-4.1,-4.9,-28.1
Nc1nc(CN2CCCCC2)cs1,-3.3,104.0*,62.2*,-1.4,9.2,-23.2
CCOC(=O)CC(=O)CSc1nc2c(c(C)c1C#N)CCC2,15.7,0.8,-9.2,4.1,-166.2,-16.8
O=S(=O)(NCc1ccccc1)c1ccc(S(=O)(=O)N2CCCCC2)cc1,13.7,6.1,-17.4,5.2,-7.5,-27.1
COc1ccccc1OCCCC(=O)NCc1ccco1,13.9,2.6,-16.4,-3.7,-31.4,-24.9
Cc1ccc2c(c1)-c1c(cnn1CC(=O)N(CCC#N)c1ccccc1)CO2,15.4,5.8,-3.9,4.5,1.7,-21.1
CCCN1CCN(C(=O)Nc2cccc(C(F)(F)F)c2)CC1,8.4,0.8,-2.5,12.4,-20.6,-20.1
O=C(COC(=O)c1n[nH]c2ccccc12)Nc1cccc(S(=O)(=O)N2CCOCC2)c1,0.0,64.6*,-20.4,10.7,-39.3,-11.0
CCS(=O)(=O)N1CCCC(c2nc(-c3cccc(OC)c3)no2)C1 (centres undefined),18.8,15.3,40.3*,4.6,-0.2,-5.7
CCn1c(C)c(CCC(=O)O)c(=O)n2nc(-c3ccccc3OC)cc12,12.6,0.4,-11.5,3.6,-165.5,26.6*
O=C(Nc1ncc2c(n1)-c1ccccc1OC2)c1cccc([N+](=O)[O-])c1,7.8,1.4,-9.7,-42.5,-48.5,-17.5
C/C=C/Cn1cccc(C(=O)Nc2ccc(OC)cc2)c1=O,11.4,-3.8,-0.8,-0.9,-2.0,-11.7
O=C(Nc1ccc(S(=O)(=O)N2CCOCC2)cc1)c1ccc(Cl)s1,-6.4,-17.2,-2.9,0.1,-27.5,-26.9
CC(=O)Nc1cccc(NC(=O)C2CCCN2C(=O)Nc2cccc(C)c2)c1 (centres undefined),11.0,14.5,40.7*,11.9,13.1,-26.5
COc1ccc(CSc2n[nH]c(C)n2)cc1[N+](=O)[O-],11.3,23.9,47.6*,-3.1,22.8,-17.1
COc1ccc2nc(N3C(=O)CC(C(C)c4ccccc4)C3=O)sc2c1 (centres undefined),8.1,-14.4,-5.8,3.4,-9.3,-17.0
O=C(COC(=O)CCC1CCCC1)Nc1nc2c(F)c(F)c(F)cc2s1,1.0,8.4,0.7,2.0,4.3,4.6
O=C(c1ccc(Cl)cc1)c1cnc(Nc2ccccc2Cl)s1,7.7,-2.3,-20.2,0.4,-60.5,-6.4
Cn1cccc1/C=N/NC(=O)c1sc2cc(Cl)ccc2c1Cl,11.0,-2.7,-7.1,0.5,17.2,-24.5
CCCc1nc2n[nH]c(N)c2c2c1CCCC2,16.3,-0.3,-30.9,14.7,-17.0,-11.8
CCOC(=O)C(CC)Sc1nc2c(c(=O)[nH]c(=O)n2C)n1C/C=C(/C)Cl (centres undefined),9.7,7.2,2.2,1.7,-24.9,27.9*
CCCCCCCCCCCCCCCC[n+]1ccc(C(N)=O)cc1,2.1,-1.6,-12.1,-2.6,72.0*,2.1
CC(C)Sc1nc(SCC(=O)NCc2ccco2)c2c3c(sc2n1)COC(C)(C)C3,13.7,31.8,55.0*,6.5,-23.4,-22.1
CSc1nc(SCC(=O)O)c2c3c(sc2n1)COC(C)(C)C3,52.0*,18.2,22.8,29.9,-2.7,0.9
SMILES,FXIIa inh 1536,thrombin 1536,hK5 inh,FXIa inh,Calpain2 inh,Furin inhibitor
COc1ccccc1C(=O)Nc1cccnc1,11.5,-2.9,.,1.7,11.5,-15.8
CN1CCN(c2ccc(Cl)cc2NC(=O)/C=C/c2ccc(F)cc2)CC1,6.6,-4.4,3.0,-0.3,-24.1,-21.6
CCOC(=O)CCC(=O)NCc1ccc2c(c1)cc(C)n2C,15.6,5.3,54.2*,-2.1,6.9,-20.3
Cc1cccc(Cn2c(=O)n(CCCC(=O)NCc3ccco3)c(=O)c3ccccc32)c1,5.2,-3.7,-12.6,-3.1,2.1,-6.5
Cc1ccsc1/C=N/NC(=O)c1ccc2c(c1)OCCO2,46.0*,30.3,18.2,39.0,26.9,11.2
C=CCN1C(=O)C(C(C)CC)NC1=S (centres undefined),23.4,40.7*,87.7*,35.8,9.5,5.6
CS(=O)(=O)N(CC(=O)N/N=C/c1ccccc1C(=O)O)c1cccc(Cl)c1Cl,56.6*,20.5,16.4,36.1,-5.9,-8.4
O=C(O)CSc1nnc(-c2ccco2)o1,26.2,-8.4,-16.8,-5.4,24.5,-6.6
COC(=O)c1sccc1NC(=O)c1ccc(Cl)s1,-9.9,-10.2,-11.3,3.5,-67.3,-14.8
CN(C)S(=O)(=O)c1ccc(C(=O)Nc2ccc(S(=O)(=O)NC3=NCCCCC3)cc2)cc1,1.3,0.0,5.0,5.0,17.9,-20.0
CCOC(=O)c1cc(CC)sc1/N=C/C1=C(O)CCCC1=O,9.7,-4.2,-9.0,8.4,-14.8,37.3*
O=C(C1CCN(c2ccc(N3CCOCC3)nn2)CC1)N1CCN(c2ccc(F)cc2)CC1,-9.7,-0.1,105.7*,-6.2,.,-16.3
COc1cc(CNc2nc(C)c([N+](=O)[O-])c(C)c2C#N)cc(OC)c1,8.8,-0.8,-2.6,-5.3,65.8*,-6.5
CC1(C)CC(=O)CC(=NCC(=O)O)C1,-1.5,-0.5,128.1*,-7.0,19.3,-11.7
CCOC(=O)Nc1c(O)ccc2oc(C)c(-c3ccccc3)c12,20.1,19.7,84.1*,7.0,22.8,-27.7
Cc1ccc(SCc2cc(=O)n3ccsc3n2)c(C)c1,3.9,-0.1,-8.9,7.4,-29.4,-14.5
CCCC(=O)N=C1SC2CS(=O)(=O)CC2N1c1ccc(CC)cc1 (centres undefined),41.4*,-6.4,-8.6,26.3,40.6,-21.1
NC(=O)Cn1nnc(-c2ccc(C(F)(F)F)cc2)n1,7.8,-5.1,6.4,5.5,-7.2,26.2*
O=C(c1ccco1)N1CCN(C2CC(=O)N(c3ccccc3)C2=O)CC1 (centres undefined),7.5,-3.6,-1.6,-4.3,20.3,-8.3
Cc1nc(-c2ccccc2)sc1C(=O)CSc1ccc(Cl)cc1,3.8,8.7,-10.5,-10.5,63.6*,-19.9
CC12CN3CC(C)(CN(C1)C3c1ccc(Br)cc1)C2=O (centres undefined),10.8,7.1,68.3*,-2.7,11.6,-18.1
O=C(Oc1ccc2c(-c3ccccc3)cc(=O)oc2c1)C1CCCCC1,8.5,-9.6,-12.2,3.6,56.2*,-1.4
O=C(O)CNC(=O)CC12CC3CC(CC(C3)C1)C2,17.2,0.9,0.8,-7.9,-2.9,-14.4
